tim23-1 inh = growth inhibitors of tim23-1 mutant yeast, primary screen, luminescence, uHTS; S. cerevisiae tim23-1 growth, BacTiter-Glo luminescence, 24 h; inhibition, % at 20 µM; 330,000 tested, 1.3% active;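 active means growth inhibition of the mutant yeast at or above 50%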;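 further: temperature-sensitive mutant grown at 25 °C; plate controls were DMSO-treated mutant yeast for no effect and medium wells lacking yeast for full effect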
tim10-1 inh = growth inhibitors of tim10-1 mutant yeast, primary screen, luminescence, uHTS | S. cerevisiae tim10-1 ts strain growth, BacTiter-Glo, 24 h | inhibition, % at 20 µM | 330,000 tested, 2.2% active;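 active means inhibition of at least 40%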;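 further: mutant grown at 25 °C; 0% = DMSO wells with yeast and 100% = wells holding no yeast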
UPR CHOP act = activators of apoptotic CHOP UPR arm, primary screen, cell-based, CHO-CHOP luciferase reporter, luminescence, uHTS; UPR activation; percent of tunicamycin response over DMSO baseline; AID 449763, 2010; activation, % at 10 µM; 330,000 tested, 0.34% active;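 active means at 10 µM dose, activation of 40% or more, normalized to positive control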;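 further: 100% = tunicamycin at 10 µg/mL and 0% = DMSO alone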
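Evaluation: % reporter activation, DMSO baseline versus tunicamycin full activation; System: CHO-CHOP luciferase reporter cell line; Input: 500 cells/well; Incubation: 6 h compound treatment, 37 °C; Measured by: Steady-Glo luciferase luminescence; Dosing: one dose, 10 µM in 0.5% DMSO; Buffer or medium: F12 medium, 10% FBS; Benchmarks: positive tunicamycin 10 µg/mL, negative DMSO alone.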
UPR XBP1 act = activators of adaptive XBP1 UPR arm, primary screen, cell-based, CHO-XBP1 luciferase reporter, luminescence, uHTS; IRE1-XBP1 UPR activation; percent of tunicamycin response, DMSO as zero; activation, % at 20 µM; 330,000 tested, 0.33% active;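 active means versus positive control, 20 µM dose yields 30% or more activation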;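 further: 100% = tunicamycin at 10 µg/mL and 0% = DMSO only wells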
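assay system = CHO-XBP1 luciferase reporter cells | amount = 1000 cells/well | buffer or medium = F12 plus 10% FBS | compound dosing = single point, 20 µM final compound, 1% DMSO | incubation = 16-18 h cell attachment at 37 °C, then 6 h compound exposure | detection = Steady-Glo luminescence read | controls = tunicamycin 10 µg/mL and vehicle-only wells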
TIM10 inh = growth inhibitors of isogenic TIM10 control yeast, primary screen, counter-screen for tim10-1 yeast inhibitor project, luminescence, uHTS. 330,000 tested, 1.4% active. inhibition, % at 10 µM. S. cerevisiae TIM10 strain growth, BacTiter-Glo luminescence, 24 h;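 active means inhibition of 40% or more at the single tested concentration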;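 further: wild-type TIM10 isogenic control strain grown at permissive 25 °C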
tim10-1 conf = growth inhibitors of tim10-1 mutant yeast, confirmation, single concentration, luminescence, S. cerevisiae. shares compounds with tim10-1 inh. S. cerevisiae tim10-1 ts strain growth, BacTiter-Glo, 24 h. inhibition, % at 20 µM. 7,400 tested, 56% active. AID 463213, 2010;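 active means inhibition of yeast growth at or above a set limit in either of two repeat tests at 20 µM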;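 further: tim10-1 mutant grown at permissive 25 °C to find synthetic lethal compounds; 0% = DMSO yeast wells and 100% = medium wells without yeast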
TIM10 conf = growth inhibitors of wild-type TIM10 yeast, confirmation, counter-screen for tim10-1 synthetic lethality project, single concentration, luminescence, S. cerevisiae; shares compounds with TIM10 inh; S. cerevisiae tim10 strain growth, BacTiter-Glo luminescence, 24 h; inhibition, % at 10 µM; 4,600 tested, 63% active;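 active means inhibition of yeast growth at or above a set limit in either of two replicates at 10 µM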;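 further: this counterscreen used the strain with wild-type TIM10; 0% = yeast with DMSO and 100% = medium wells lacking yeast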
tim23-1 confirm = tim23-1 mutant yeast growth inhibitors, confirmation, luminescence, single concentration. shares compounds with tim23-1 inh. S. cerevisiae tim23-1 growth, BacTiter-Glo luminescence, 24 h. inhibition, % at 20 µM. 4,400 tested, 83% active;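 active means inhibition above about 39% in either of two replicate wells at 20 µM, limit read from the data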;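 further: temperature-sensitive tim23-1 mutant grown at 25 °C; 0% = DMSO wells with yeast and 100% = medium wells without yeast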
* hit, by the source's call; . = not tested or not shown. Hits are enriched below; roughly 3.9% of the tested compounds scored in any of these assays.

SMILES	tim23-1 inh	tim10-1 inh	UPR CHOP act	UPR XBP1 act	TIM10 inh	tim10-1 conf	TIM10 conf	tim23-1 confirm
COc1ccc(C(=O)NC(=S)NCc2ccco2)cc1Br	54*	46*	1	-3	21	38*	.	53*
O=c1c2c([N+](=O)[O-])cc([N+](=O)[O-])cc2nc2ccccn12	85*	42*	-1	2	37	68*	.	87*
CCN1/C(=C/c2ccc3cc(C)ccc3[n+]2CC)Sc2ccc3sccc3c21	60*	46*	18	-3	68*	45*	74*	69*
Oc1c(Br)cc(Cl)cc1C=Nc1ccccc1Br	84*	46*	0	-3	38	25	.	79*
Cc1sc(NC(=O)c2ccco2)c(CN2CCN(c3ccccn3)CC2)c1C	59*	48*	1	1	27	32*	.	55*
COc1ccc(N2CCN(S(=O)(=O)CCNC(=O)COc3cccc(OC)c3)CC2)cc1	27	5	-2	-7	3	.	.	.
CS(=O)(=O)c1ccc(Cl)c(NC(=O)CSc2nc3ccccc3c(=O)n2Cc2ccco2)c1	8	14	1	0	7	.	.	.
CCCN(CC1CC1)C(=S)NC(=O)c1cc(Br)ccc1Cl	57*	60*	-2	-3	52*	37*	51*	52*
COc1ccc(/C=C2\CCc3ccccc3C2=O)cc1O	65*	54*	0	19	45*	41*	42*	59*
CC(C)c1ccc(-c2csc(NC(=O)c3cccs3)c2C(=O)O)cc1	67*	76*	3	5	81*	86*	92*	89*
COC(=O)[C@@]1(C)[C@H]2C(=O)N(C)C(=O)[C@H]2[C@H]2CN=C(SCc3ccc(C#N)cc3)N21	10	6	1	5	-16	.	.	.
COc1cccc(CNC(=O)CCC(=O)N2CCOCC2)c1	-6	1	1	-1	-10	.	.	.
Cc1ccc(S(=O)(=O)N2CCN(c3cccc(C)c3)CC2)cc1	38	3	0	-4	7	.	.	.
Cc1nc(Nc2nc3c(c(=O)[nH]2)CCC3)nc2ccccc12	64*	60*	0	2	83*	72*	75*	62*
COc1ccccc1NC(=O)/C(C#N)=C/c1cccnc1	45	24	0	-4	20	.	.	.
COc1cccc(N=Nc2c(N)[nH]n3c(=O)cc(-c4ccccc4)nc23)c1	11	13	9	-1	9	.	.	.
CC(=O)Nc1ccc(C(=O)NCC2CCCCC2)cc1	4	3	-1	0	-4	.	.	.
O=C(COC(=O)c1ccc(O)cc1O)NC12CC3CC(CC(C3)C1)C2	38	11	3	3	19	.	.	.
N/C(=N\OC(=O)CCC1CCCCC1)c1ccc([N+](=O)[O-])cc1	67*	83*	1	-1	60*	79*	51*	70*
Cn1c(SCC(=O)Nc2ccc3c(c2)OCCO3)nnc1C1CC1	11	-12	0	-2	-4	.	.	.
Cc1cc(C)n(-c2cc(C(C)(C)C)nc3c(-c4ccccc4)cnn23)n1	51*	47*	7	4	27	41*	.	48*
Cc1cccc(NCc2cc(Cl)cc(Cl)c2O)n1	52*	43*	1	-1	29	27	.	56*
CCOc1ccc(OCCOC(=O)CN2C(=O)NC3(CCCC3)C2=O)cc1	29	15	2	0	14	.	.	.
O=C(NCCCN1CCCC1=O)c1c(O)nc2ccccn2c1=O	-5	-15	1	-3	-4	.	.	.
Cc1cccc(NC(=O)c2cccc(S(=O)(=O)N(C)c3ccccc3)c2)n1	24	-20	1	2	-8	.	.	.
SMILES	tim23-1 inh	tim10-1 inh	UPR CHOP act	UPR XBP1 act	TIM10 inh	tim10-1 conf	TIM10 conf	tim23-1 confirm
Cc1ccc(C)c(S(=O)(=O)NCC(=O)Nc2ccc3c(c2)OCO3)c1	17	-14	2	-2	-10	.	.	.
Cc1ccc(N(C(=O)c2csnn2)C(C(=O)NC2CCCCC2)c2ccco2)cc1 (stereo not drawn)	13	11	-1	-5	-12	.	.	.
O=C(NCCC1=CCCCC1)c1c(O)nc2ccccn2c1=O	56*	51*	4	1	31	-6	.	56*
O=c1oc(-c2ccco2)nc2c1cnn2-c1ccccc1	64*	48*	-2	-2	28	35*	.	67*
O=C(Nc1ccnn1C1CCN(Cc2cccc(OCCO)c2)CC1)C1CCOC1 (stereo not drawn)	10	11	0	-4	6	.	.	.
O=C(ON=C1CCN(c2ccc([N+](=O)[O-])cc2)CC1)c1ccccc1	64*	47*	1	-3	52*	24	60*	60*
Cc1ccccc1CC(=O)c1ccc(O)c(C)c1O	61*	49*	0	-1	31	46*	.	66*
O=C(O)/C(=C\c1ccccc1OC(F)F)Sc1nnc(-c2ccc(F)cc2)o1	70*	71*	-1	-1	59*	75*	68*	71*
O=C(NC(=S)Nc1ccc(Br)c(Cl)c1)C1CC1	62*	43*	1	-2	25	22	.	54*
O=C(C1CC(=O)N(c2ccccc2)C1)N1CCN(c2ccccc2F)CC1 (stereo not drawn)	11	-3	2	-3	-6	.	.	.
Oc1cc2c(cc1O)C1c3ccc(O)c(O)c3OCC1(O)C2 (stereo not drawn)	3	7	0	-1	-15	.	.	.
CC(C)n1ncc2c(C(=O)NCC(=O)Nc3ccccc3Br)cc(C3CC3)nc21	53*	42*	3	-2	8	26	.	44*
CCCCNC(=O)C(CC)(ONc1ccccc1C(F)(F)F)c1ccccc1 (stereo not drawn)	34	19	0	-3	2	.	.	.
